Source: ChEMBL document CHEMBL1122715, “beta-Lapachone: synthesis of derivatives and activities in tumor models” (1984)
In brackets after ≈: the same amount, converted by molar mass.

Legend:
Mus musculus = assay: Maximum tolerated dose (MTD, po) in uninfected NMRI mice
[1] = system: Avian myeloblastosis virus; assay: In vitro inhibition of RNA dependent DNA polymerase of Avian myeloblastosis virus (AMV); format: functional; settings: read-out: ED50
Procedure, shortened: (§1)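 Reverse transcriptase activity assayed with poly(rA)·oligo(dT) or poly(rC)·oligo(dG) template-primer (20 μg/mL) and [³H]dTTP or [³H]dGTP substrate (20 μM, […]); inhibition read as loss of labelled nucleotide incorporation.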

[2] = system: Rauscher murine leukemia virus; assay: In vitro inhibition of RNA dependent DNA polymerase of Rauscher leukemia virus (RLV); format: functional; settings: read-out: ED50
Procedure, shortened: as §1

Compound	MTD (Mus musculus) [mg/kg]	EC50 [1] [µg/mL]	EC50 [2] [µg/mL]
CC1(c2ccccc2)CCC2=C(O1)c1ccccc1C(=O)C2=O (stereo unspecified)	>2500	2 (≈ 6.57 µM)	2 (≈ 6.57 µM)
CCC1(CC)CCC2=C(O1)c1ccccc1C(=O)C2=O	2500	2 (≈ 7.4 µM)	
O=C1C(=O)c2ccccc2C2=C1CCC1(CCCCCC1)O2		15 (≈ 50.6 µM)	
COc1cc2c(cc1OC)C1=C(CCC(C)(C)O1)C(=O)C2=O	>1250	5 (≈ 16.5 µM)	
CCC1(C)CCC2=C(O1)c1ccccc1C(=O)C2=O (stereo unspecified)	125	< 2	
CC1(C)CCC2=C(O1)c1ccc(Cl)cc1C(=O)C2=O	>2500		
O=C1C(=O)c2ccccc2C2=C1CCC1(CCCCC1)O2	>2500	3 (≈ 10.6 µM)	
O=C1C(=O)c2ccccc2C2=C1CCC(c1ccccc1)O2 (stereo unspecified)	>2500	< 2	
O=C1C(=O)c2ccccc2C2=C1CCC1(CCCC1)O2	>2500	3 (≈ 11.2 µM)	
Cc1ccc2c(c1)C(=O)C(=O)C1=C2OC(C)(C)CC1	>2500		
CC1(C)CCC2=C(O1)c1ccccc1C(=O)C2=O [LAPACHONE]	1250	< 2	< 2
